High-throughput results: PubChem BioAssay, Johns Hopkins Ion Channel Center
Hits are enriched below; roughly 3.5% of the tested compounds scored in any of these assays.
MrgX1 antag – human MrgX1 receptor antagonism, primary screen. MRGX1-HEK293 calcium flux, Fluo-4, BAM8-22 antagonism; active compounds read low. B-score at 10 µM. 310,000 tested, 1.3% active;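 active means calcium-response B-score plate-corrected more than 3 library SD below zero, starting fluorescence within 5 deviations, no agonist response on first addition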;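 further: peak minus trough fluorescence over baseline after final BAM8-22 challenge near maximal dose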
Target sequence (Q96LB2 whole entry, looked up): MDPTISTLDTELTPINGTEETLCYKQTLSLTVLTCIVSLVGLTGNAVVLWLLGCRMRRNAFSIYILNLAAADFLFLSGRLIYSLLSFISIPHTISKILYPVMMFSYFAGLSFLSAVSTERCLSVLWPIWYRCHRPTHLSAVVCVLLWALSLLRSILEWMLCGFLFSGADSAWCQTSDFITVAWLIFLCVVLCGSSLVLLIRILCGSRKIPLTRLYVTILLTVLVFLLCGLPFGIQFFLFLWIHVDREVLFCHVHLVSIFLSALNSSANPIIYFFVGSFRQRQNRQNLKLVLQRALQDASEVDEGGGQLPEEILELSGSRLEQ
RGS4 block – inhibitors of human RGS4. HEK293 M3R/RGS4 inducible, Fluo-4 calcium flux; active compounds read high; triggered by carbachol at its EC20. B-score at 10 µM. 310,000 tested, 0.45% active. AID 463165;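 active means B-score, a plate-corrected calcium signal, over three deviations above library mean, with baseline fluorescence within five deviations of library mean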;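 further: RGS4 expression induced by doxycycline in cells with stable M3 receptor; B-score is computed from the integrated fluorescence ratio over baseline after carbachol; higher B-score means a larger calcium signal and so more RGS4 inhibition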
Target sequence (P49798 whole entry, looked up): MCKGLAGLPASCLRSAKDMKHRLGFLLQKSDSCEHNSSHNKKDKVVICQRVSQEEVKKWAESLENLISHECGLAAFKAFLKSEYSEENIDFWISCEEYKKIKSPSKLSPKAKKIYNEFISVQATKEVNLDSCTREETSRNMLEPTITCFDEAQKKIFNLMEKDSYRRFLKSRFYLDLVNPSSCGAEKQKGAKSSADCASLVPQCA
RGS4 pot – potentiators or activators of RGS4; HEK293 M3R/inducible RGS4, carbachol calcium flux Fluo4; active compounds read low; B-score at 10 µM; 310,000 tested, 0.92% active; AID 463111;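 active means B-score of the integrated calcium signal more than 4 SD below the library mean, with starting fluorescence not abnormally high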;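 further: negative B-score means reduced calcium response which marks RGS4 activation or potentiation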
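System: HEK293 FlpIn-TREx cells, stable M3R, doxycycline-inducible RGS4. Timing: overnight RGS4 induction, 30 min dye load 37 °C, 20 min compound RT. Also added: carbachol, ECmax concentration. Measured by: Fluo4 fluorescence kinetic imaging of calcium. Evaluation: integrated calcium ratio converted to B score.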
MrgX1 agonist – human MrgX1 receptor agonism, primary screen. Q96LB2. MrgX1-HEK293 cells, Fluo-4 calcium fluorescence, agonist mode; active compounds read high. B-score at 10 µM. 310,000 tested, 0.44% active. AID 588627;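 active means calcium response B-score plate-corrected fluorescence ratio at least 3 library SD, with starting fluorescence B-score inside 5 SD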
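Material: MrgX1-expressing HEK293 cells / Dosing: compound as first of three additions / Incubation: overnight seeding, then 1 h dark dye loading / Signal: Fluo-4 NW calcium fluorescence / Evaluation: B-scored fluorescence response ratio / Benchmarks: positive and negative control wells on each plate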
MrgX1 allo act – human MrgX1 positive allosteric modulation, primary screen | MrgX1-HEK293, Fluo-4 calcium flux, FDSS; active compounds read high | Q96LB2 | 310,000 tested, 0.63% active | B-score at 10 µM | AID 588675;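 active means plate-corrected calcium response at least 3 library SD above typical, normal starting fluorescence, not activating the receptor alone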;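 further: compound read alongside a low EC10 to EC30 dose of BAM8-22 agonist; peak minus trough fluorescence over baseline measured at the second addition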
MrgX1 antag conf – human MrgX1 receptor antagonism, re-confirmation screen; MrgX1-HEK293, BAM8-22 calcium flux, Fluo-4; active compounds read low; 2,300 tested, 19% active; remaining BAM8-22 calcium response % of control (active compounds read low), % at 10 µM; AID 602420; shares compounds with MrgX1 antag;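 active means remaining agonist calcium response no higher than 100% minus 3 SD of agonist-only control wells, with starting fluorescence near control levels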;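 further: agonist BAM8-22 given at a near maximal EC90 to ECmax level; peak minus minimum fluorescence divided by baseline after agonist addition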
HEK293 Ca flux – activity in parental HEK293 cells lacking MrgX1 | 4,000 tested, 2% active | shares compounds with MrgX1 antag | fluorescence ratio F(max-min)/F0 at 10 µM | Fluo-4 calcium fluorescence, FDSS;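 active means duplicate-averaged calcium fluorescence ratio at least three times the standard deviation of buffer wells, a nonspecific response in parental cells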
HEK293 Ca counter – activity in parental HEK293 cells without MrgX1 | shares compounds with MrgX1 antag | parental HEK293 calcium flux, Fluo-4 fluorescence ratio; active compounds read high | fluorescence ratio F(max-min)/F0 at 10 µM | 4,000 tested, 0.4% active | AID 624114;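 active means calcium fluorescence ratio, averaged over duplicates, at least 3 SD of the buffer-well ratio, meaning a nonspecific response in receptor-free cells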;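 further: untransfected parental HEK293 lacking MrgX1 used as counterscreen for MrgX1 allosteric activators; fluorescence change taken during the second addition on a kinetic imager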
HEK293 Ca cntr2 – activity in parental HEK293 cells lacking MrgX1 receptor; shares compounds with MrgX1 antag; Fluo-4 calcium fluorescence (FDSS); active compounds read high; fluorescence ratio F(max-min)/F0 at 10 µM; 4,000 tested, 8.7% active; AID 624115;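 active means calcium fluorescence ratio at least three times the spread of buffer wells, meaning a non-specific response in parental cells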
* marks the source's active call; other numbers are inactive results; i = inactive; nt = no result shown.

SMILES	MrgX1 antag	RGS4 block	RGS4 pot	MrgX1 agonist	MrgX1 allo act	MrgX1 antag conf	HEK293 Ca flux	HEK293 Ca counter	HEK293 Ca cntr2
CN1C(=O)C(=Cc2coc3ccccc3c2=O)C(=O)N(C)C1=O	i	i	i	i	i	nt	nt	nt	nt
Nc1ccc([As](=O)(O)O)cc1	-6*	i	i	i	i	i	i	i	i
c1ccc(CN2CCNCC2)nc1	i	i	i	i	i	nt	nt	nt	nt
CN1CCN(c2cccc3c2C(=O)c2ccccc2C3=O)CC1	nt	i	i	nt	nt	nt	nt	nt	nt
COc1ccc(-c2cc(=NCC(=O)O)c3ccccc3o2)cc1	i	i	i	i	i	nt	nt	nt	nt
NC12CN3CN(CN(C3)C1)C2 (tested in a mixture with another compound)	i	i	i	i	i	nt	nt	nt	nt
O=C(CN1CC(c2ccccc2)CC1=O)Nc1ccc(F)cc1 (stereo unspecified)	-10*	i	i	i	i	i	i	i	i
COc1cc(N2C(=O)CC(=O)NC2=O)cc(OC)c1OC	-5.1*	i	i	i	i	82%*	i	i	i
CCN1C[C@]2(CO)CC[C@H](OC)[C@@]34C5C[C@H]6[C@H](OC)C5[C@](O)(C[C@H]6OC)[C@@](O)(C(OC)C23)[C@@H]14 (stereo partly specified)	-4.6*	i	i	i	i	i	i	i	i
CCOc1cc2c(cc1OCC)-n1cccc1C(c1ccc(OC(F)F)cc1)NC2 (stereo unspecified)	-10*	i	i	i	i	42%*	i	i	i
CC1=C(C(=O)OC(C)C)[C@]2(C(=O)N(CC(N)=O)c3ccccc32)C(C#N)=C(N)O1	i	i	i	i	i	nt	nt	nt	nt
O=C1NC(=O)C(CCc2ccccn2)(Cc2ccc3c(c2)OCO3)C(=O)N1CCc1ccccc1 (stereo unspecified)	-5.2*	i	i	i	i	i	i	i	i
CCCCCn1c(=O)c(C(=O)NC(C)c2ccccc2)c(O)c2ccccc21 (stereo unspecified)	-4.8*	i	i	i	i	i	i	i	i
N#CC(c1ccccc1)N1CCOCC1 (stereo unspecified)	i	i	i	i	i	nt	nt	nt	nt
CC(C)CC1C(C#N)=C(N)Oc2c1c(=O)oc1ccccc21 (stereo unspecified)	-6.3*	i	i	i	i	i	i	i	i
CCc1ccc(-n2c(O)c(/C=N/N3CCCCC3c3cccnc3)c(=O)[nH]c2=O)cc1 (stereo unspecified)	-11*	i	i	i	i	i	i	i	i
CSc1ccc(C(=O)C2CCCN(Cc3cc4ccccc4[nH]3)C2)cc1 (stereo unspecified)	-5.1*	i	-7.1*	i	i	79%*	i	i	i
Cc1cc([N+](=O)[O-])c(Cl)cc1NC(=O)C(C)C	i	i	i	i	i	nt	nt	nt	nt
Cc1nnc(SCc2nc3ccccc3c(=O)n2-c2ccccc2Cl)n1N	-8.2*	i	i	i	i	82%*	i	i	i
CN1CC(C(=O)c2ccc(Cl)cc2)C(c2ccc(Cl)cc2Cl)C1 (stereo unspecified)	i	i	i	i	i	nt	nt	nt	nt
C=CCn1c(O)c(/C=N/NC(=O)c2ccncc2)c(=O)[nH]c1=O	i	i	i	i	i	nt	nt	nt	nt
